Published values from different studies.
Each line is one published result; the experiments were not run side by side.
CSF1R: Macrophage colony-stimulating factor 1 receptor (CSF1R, Homo sapiens, UniProt P07333)
CSF1R autoinhibited: Macrophage colony-stimulating factor 1 receptor, autoinhibited (CSF1R, Homo sapiens, UniProt P07333)
CSF1R Y969C: Macrophage colony-stimulating factor 1 receptor (CSF1R, Homo sapiens, UniProt P07333, Y969C)

SMILES | target | effect on | action | method | tested at | measurement | value
COc1ccc2cc(OCC3(C(=O)O)CN(C(=O)c4ccc(F)cc4)C3)ccc2c1 | CSF1R | cell-free assay | – | competition with immobilised ligand | 1 µM | remaining binding | 100%
CN(C)c1nccc(-c2cnc3ncccn23)n1 | CSF1R autoinhibited | binding | – | – | 1 µM | remaining binding | 65%
COc1cc(Cl)c(C(=O)N[C@@H](CN[C@H]2CC[C@@H](N)CC2)Cc2ccc(C#N)cc2)cc1-c1ccc(CN[C@H](C)c2ccc(C)cc2)o1 | CSF1R | enzyme activity | inhibitor | – | 1 µM | remaining activity | 111%
O=C(N1CCS(=O)(=O)CC1)N1C[C@H](c2ccc(OC(F)(F)F)cc2)C[C@H](c2nc(C3CC3)no2)C1 | CSF1R | cell-free assay | – | competition with immobilised ligand | 1 µM | remaining binding | 100%
CNC(=O)c1cc2c(Oc3ccc(NC(=O)C4(C(=O)Nc5ccc(F)cc5)CC4)cc3)ccnc2cc1OC | CSF1R Y969C | enzyme activity | inhibitor | radiometric | 1 µM | inhibition | 77%
CN(C)C1CCN(CC#Cc2nn(C3CCCC3)c3nc(NCc4ccccc4)ncc23)C1 (stereo not shown) | CSF1R | enzyme activity | inhibitor | FRET | 0.1 µM | inhibition | 44%
O=S(=O)(c1cccc2cnccc12)N1CCCNCC1 | CSF1R | cell-free assay | – | – | 0.5 µM | remaining signal | 97.9%
COc1cc2nccc(Oc3ccc(NC(=O)c4c5n(n(-c6ccc(F)cc6)c4=O)CCCC5)cc3)c2cc1OC | CSF1R | enzyme activity | inhibitor | – | 0.1 µM | inhibition | 38%
O=C1NC(=O)c2cc(Nc3ccc(F)cc3)c(Nc3ccc(F)cc3)cc21 | CSF1R | cell-free assay | – | – | 0.5 µM | remaining signal | 104%
CCS(=O)(=O)c1cc2cc(C[C@@](O)(CC(C)(C)c3ccc(F)cc3C(N)=O)C(F)(F)F)[nH]c2cn1 | CSF1R autoinhibited | cell-free assay | – | competition with immobilised ligand | 1 µM | remaining binding | 94%
Cc1ccc(NC(=O)c2ccc(C)c(C(F)(F)F)c2)cc1C#Cc1nn(C2CCC(O)CC2)c2ncnc(N)c12 (stereo not shown) | CSF1R Y969C | cell-free assay | – | – | 10 µM | remaining signal | 13%
O=C(CSc1nc2nccnc2c(=O)n1CCc1ccccc1)Nc1nccs1 | CSF1R | enzyme activity | inhibitor | – | 10 µM | inhibition | 13%
O=C(Nc1cnn(-c2csc(C(=O)NC3COC3)c2)c1)Nc1c(F)cccc1Cl | CSF1R | enzyme activity | inhibitor | – | 5 µM | remaining activity | 98.9%
C[C@@H]1CCN(c2nccc(-c3cnn4ncccc34)n2)C1 | CSF1R | binding | – | – | 1 µM | remaining binding | 100%
CCCCN(CCCC)C(=O)CN1C[C@@H](c2cc(OC)c3c(c2)OCO3)[C@H](C(=O)O)[C@H]1CC(C)(C)CCC | CSF1R autoinhibited | cell-free assay | – | competition with immobilised ligand | 1 µM | remaining binding | 100%
CC(C)(O)[C@H]1CC[C@H](Nc2ccc3ncc(-c4cccc(C(F)(F)F)c4)n3n2)CC1 | CSF1R | enzyme activity | inhibitor | – | 1 µM | remaining activity | 89.7%
CO[C@@H](C)c1c(Nc2ccc([C@@H](N(C)C(=O)C3CCS(=O)(=O)CC3)C(F)(F)F)cc2)cnc2cc(Cl)nn12 | CSF1R autoinhibited | cell-free assay | – | competition with immobilised ligand | 1 µM | remaining binding | 88%

SMILES | target | effect on | action | method | tested at | measurement | value
Nc1ncnc2occ(-c3ccc(NC(=O)Nc4cc(C(F)(F)F)ccc4F)cc3)c12 | CSF1R | cell-free assay | – | – | 20 µM | remaining signal | 0%
CCCOc1ccc([C@H]2[C@H](C(=O)O)[C@@H](c3ccc4c(c3)OCO4)CN2CC(=O)Nc2c(CC)cccc2CC)cc1 | CSF1R autoinhibited | cell-free assay | – | competition with immobilised ligand | 1 µM | remaining binding | 61%
CC(C)(C)c1nc(-c2cccc(NS(=O)(=O)c3c(F)cccc3F)c2F)c(-c2ccnc(N)n2)s1 | CSF1R | enzyme activity | inhibitor | radiometric | 1 µM | remaining activity | 109%
FC(F)(F)c1ccc2c(c1)nc(-c1cccnc1)n2C1CC1 | CSF1R autoinhibited | cell-free assay | – | competition with immobilised ligand | 1 µM | remaining binding | 89%
Cc1cc(NC(=O)c2cccc3cc(-c4cccc5[nH]nc(N)c45)ccc23)ccc1F | CSF1R | enzyme activity | inhibitor | – | 0.1 µM | activity vs control | 7%
COc1cc2ncnc(Nc3ccc(Oc4ccccc4)cc3C)c2cc1OC | CSF1R | enzyme activity | inhibitor | – | 1 µM | inhibition | 24%
Cc1cnc(NC2CCOCC2)nc1-n1cnc(C(=O)NC(CN)c2cc(F)cc(Cl)c2)c1 (stereo not shown) | CSF1R Y969C | enzyme activity | inhibitor | radiometric | 1 µM | remaining activity | 101%
CCN(CC)CCNC(=O)c1c(C)[nH]c(/C=C2\C(=O)Nc3ccc(F)cc32)c1C | CSF1R | cell-free assay | – | – | 0.3 µM | inhibition | 98%
CCCOc1ccc(OC)c(F)c1C(=O)c1ccc(C(=O)N[C@@H]2CNC[C@H]2NC(=O)c2ccc3[nH]ncc3c2)cc1 | CSF1R | enzyme activity | inhibitor | – | 10 µM | remaining activity | 27%
CN(CCCC(F)(F)F)c1nccc(-c2cnn3ncccc23)n1 | CSF1R autoinhibited | binding | – | – | 1 µM | remaining binding | 100%
O=C1Nc2ccc(Cl)cc2C1=Cc1cc(Cl)c(O)c(Cl)c1 | CSF1R | cell-free assay | – | – | 0.5 µM | remaining signal | 77.9%
Cc1ccc(C(=O)NCc2ccsc2)cc1C#Cc1cn(C(C)C)c2ncnc(N)c12 | CSF1R | enzyme activity | inhibitor | – | 1 µM | activity vs control | 8%
N[C@@H]1CCN(c2nccc(-c3cnn4ncccc34)n2)C1 | CSF1R | binding | – | – | 1 µM | remaining binding | 100%
O=Nc1c(-c2c(O)[nH]c3ccccc23)[nH]c2ccccc12 | CSF1R | cell-free assay | – | – | 0.5 µM | remaining signal | 83.2%
Cc1c(NC(=O)c2cc(C(N)=O)nc3cc(F)ccc23)c(C(F)(F)F)nn1Cc1ccc(C#N)cc1 | CSF1R | cell-free assay | – | competition with immobilised ligand | 1 µM | remaining binding | 83%
CN(c1nccc(-c2cnn3ncccc23)n1)C1CC1 | CSF1R | binding | – | – | 1 µM | remaining binding | 88%
CCN(CC)c1ccc(C2=NNC(=O)CC2C)cc1[N+](=O)[O-] (stereo not shown) | CSF1R | enzyme activity | inhibitor | – | 10 µM | remaining activity | 114%
